In the RNAGym collection of RNA variant scans (doi:10.1126/science.aae0568) one finds yeast fitness data, which are given here for 167 variants.

Variants at the floor of the assay were thinned out.

The labels stand for the following.
B1: tRNA (parent)
chain: GUUCCGUUGGCGUAAUGGUAACGCGUCUCCCUCCUAAGGAGAAGACUGCGGGUUCGAGUCCCGUACGGAACG

In this data set the parent is B1. Put plainly: yeast fitness relative to wild type (ratio to wild type); higher = fitter; tRNA-Arg(CCU), competitive growth, 37 C, YPD. A digest of the protocol:
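Variants of the tRNA-Arg(CCU) gene, chemically synthesised with a 3% per-site mutation rate at 69 sites, were placed at the native genomic locus in Saccharomyces cerevisiae. The pooled strains were competed in YPD at 37°C for 24 hours in six parallel replicates. Gene amplicons from the start population and from each end population were read by 100-nucleotide paired-end sequencing. Darwinian fitness relative to wild type came from changes in genotype frequencies; genotypes needed ≥ 100 starting reads, and estimates < 0.5 were set to 0.5.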
For U2A A20C C33G C46U, the yeast fitness was not above 0.5.
As to U32A C61G C66G, the yeast fitness stood at 0.576.
To U2C A21G C33G belongs not above 0.5; to G10C U16G C31A U32G C66A, not above 0.5.
To U19C U28A G38C G44C C46A belongs 0.572; to C34G G41C C49U C62A A69C, not above 0.5; to U59G C60U, 0.63.
To C31G U35A G56A G63A belongs not above 0.5; to U16C C31A G51A, not above 0.5.
C11U C31U C46G U47A A65C: the yeast fitness was not above 0.5.
To A20U C60U A69U belongs 0.672; to A15G C60G A69C, 0.585.
The result for U19A A21G reads 0.987; that for C24U U26G C30U G39C G67A A69U, not above 0.5; that for G10C C11U A21G A40G, not above 0.5.
To U2G C11A C24A U26A G44C belongs not above 0.5; to G6A U8C A42C A45U A57G A70C, not above 0.5; to U2A C33G, 0.714.
For the variant C4U G18C C31U, the yeast fitness is not above 0.5.
To C4U C34G A37C belongs 0.539; to U28G A36U C60U, not above 0.5; to G44C A45G, 0.958.
The result for U8A U53A reads not above 0.5; that for C29A G44C, 0.778.
The result for C29U A43G C49A reads 0.615; that for A21C A45G, 0.918; that for A40U G56C, 0.651.
Regarding C46U A65C, the yeast fitness was 0.997.
With G39C U47C A57C C61A U64C, the yeast fitness was not above 0.5.
For U8G U47A, the yeast fitness was determined as 0.602.
Take U2C C5A C11A A40G: the yeast fitness is not above 0.5.
To C5U A14C G41C G58C C66U belongs 0.523; to G12A G38C, 0.869; to G17C A37C, 0.644.
With G9A G44U, the yeast fitness amounted to 0.766.
For the variant A15C U28C G48C, the yeast fitness is not above 0.5.
With C5G A36U G41A A65U, the yeast fitness was found to be 0.549.
The result for A15U C22G G52A A65U reads not above 0.5; that for G25A G41A C60G C62G A65G, not above 0.5.
On to C5A C30A A43U A57G, for which the yeast fitness is not above 0.5.
For C4G A36U C46G C62A A69C, the yeast fitness was not above 0.5.
The result for A20U C29U C49G C55A C66U reads not above 0.5.
The result for G6C C31G C33G U47C G51A C66U reads not above 0.5; that for U35G A40G C49G, not above 0.5; that for A14G A15C C46A A69U, not above 0.5.
In the case of C5U G44C G68U, the yeast fitness worked out at 0.663.
To C4A C33U belongs 0.754.
To C29G G38A belongs 0.614; to A37U C49U G58A, 0.57; to U8C C31U C46A C49A, not above 0.5.
The result for C4G A21G C31G C33G reads not above 0.5; that for C5U C27G C33G A42C U64A, not above 0.5.
As to C5G C33U A65C G68C, the yeast fitness is not above 0.5.
The result for U2G G12A A15U C24G U53A U64A reads not above 0.5; that for U13C A65G A70C, 0.744.
G12C U19A C27G C62A: the yeast fitness is not above 0.5.
To C11G C30A belongs 0.588.
For U2C U7A A37G A42U G48C C55U C66G, the yeast fitness was not above 0.5.
The result for C5U G17A A36U U47A C66U reads 0.58; that for A15U C22G U32A C66A, not above 0.5; that for U3C G25C G38A A42C G52A C62U, not above 0.5.
On to U13G G41C, for which the yeast fitness was found to be 0.782.
To A36C A45C belongs 0.763; to A20G C24A C49U C66U A70C, not above 0.5.
Turning to C55U C62G, the yeast fitness was 0.739.
As for A40C G68U, the yeast fitness is 0.788.
Turning to C34U G58C, the yeast fitness was determined as 0.757.
Consider C29G C34U C62U, for which the yeast fitness is not above 0.5.
To C11A A15G C22G C61U belongs not above 0.5; to U2A C24G, 0.643.
The result for U7G A15G U19C A21G G41A reads 0.535; that for C27A G39C C46A, not above 0.5; that for A43C C49G A57G, 0.591.
To A21G C49U belongs 0.994; to G52A G68A, 0.678.
Turning to U2A U32A U64A A65U, the yeast fitness came to 0.581.
To C31A C62A C66G belongs not above 0.5; to C22G C31U C61G, 0.614; to A14U A21G C29G U59A, not above 0.5.
To U3G U13C A14U C61G C62U belongs not above 0.5; to C46U C66U, 1.02; to U7G A15C U16A C33G A37C C49A U53C, not above 0.5.
Take U19A G56A: the yeast fitness is 1.
To U28G G51U U64A C66U A69C belongs not above 0.5; to U28G C55A, 0.572; to C22G C27G C31G C61G A69U, 0.62.
For G38A A40G C49U C66A, the yeast fitness was not above 0.5.
For C11U G44A C49U, the yeast fitness is 0.81.
To C33U A36C belongs 0.517.
On to U26A A40U A65C, for which the yeast fitness worked out at 0.662.
With C61U G68U, the yeast fitness came out at 0.639.
Regarding G10A C27U C34G A37U G41C G48A, the yeast fitness was found to be 0.573.
On to G6A C22U U53G, for which the yeast fitness stood at 0.653.
The result for G9A U54C reads 0.841; that for A36U C49U C62G, not above 0.5; that for U19G A37G A65U, 0.61.
To C5G U16C C31U belongs 0.627; to C4U A14G A36C C46G C62U, not above 0.5.
For A36G G50A, the yeast fitness worked out at 0.898.
As to A36C A37C U53G, the yeast fitness is not above 0.5.
To U2A G50A belongs 0.858; to U13C A40C, 0.882.
On to A20C C24U C31G A37U C60G, for which the yeast fitness is not above 0.5.
To G9A C27G C31U C46G G51C G52A belongs not above 0.5; to U19C U35C C49U C61G, not above 0.5.
The result for C11A G18A reads 0.58; that for G9C A20C, 0.626.
The result for U13G C22U G25A reads 1.01; that for G12C U13C A20C C24G G39C G68C, 0.511; that for U3A G10C G17C A37C G50C, not above 0.5.
As for U3A C24U C31G A37G, the yeast fitness is not above 0.5.
G18C G23A G25C A37G A43C C55G C62G: the yeast fitness is not above 0.5.
To G9A C24G C34G belongs 0.633; to U8A C31G A42G G52C, not above 0.5; to G6C C34G, 0.717.
The result for C27U C30G reads 0.624; that for G10A C34G A69U, not above 0.5.
Take U7A U19C C27G A43U U47A A65U G67C: the yeast fitness was not above 0.5.
In the case of G38C A70C, the yeast fitness came out at 0.738.
To U7G C30U U47A belongs not above 0.5.
For U8A G9C U54A, the yeast fitness was not above 0.5.
The result for A15G G58A C62U A69C reads 0.685.
The result for C11U C24U C29G G38A A40C reads not above 0.5.
To A37C C60G belongs 0.562.
Take U8C C11U C24G A45C: the yeast fitness was determined as 0.629.
As for U2C C31G G56A, the yeast fitness was 0.687.
To C29U A70C belongs 0.867.
To A42G A57C belongs 0.7.
The result for C30A C31A G38A C49U G52A reads not above 0.5; that for G25A G41A G52C, not above 0.5.
For the variant U35G A42G G56C, the yeast fitness was 0.59.
The result for C11U U64A reads 0.71.
Take A37G C46U U59G: the yeast fitness stood at 0.508.
To C11U G18C C31U C62U belongs not above 0.5.
Regarding G6C A20G G52A, the yeast fitness was not above 0.5.
For U35C A45C C49G, the yeast fitness is 0.562.
The result for U7G C11G C34U G41A reads 0.525; that for U2A G50C U59C C60A, 0.877; that for G9C C27G G44A A57G, 0.691.
On to C5U U7C C31A G39A, for which the yeast fitness was not above 0.5.
For the variant C4U U7A A37C, the yeast fitness was not above 0.5.
As to A42U C55G, the yeast fitness was found to be 0.616.
To U3A G12C C24G belongs not above 0.5; to U19G G38A G50A, not above 0.5.
In the case of C11G G12A G41C C66A G67C, the yeast fitness came to 0.596.
To C5A A21U belongs 0.621; to U13A G17A G51A C62U G67C, not above 0.5.
To U7G G23A C29U A36U belongs not above 0.5.
Turning to C5U C49G, the yeast fitness came to 0.919.
Take G63C A65C C66A: the yeast fitness was not above 0.5.
To C27G U59G G68C belongs 0.582.
For C4U G56A, the yeast fitness was found to be 0.934.
On to C29G C31G C49G C61G, for which the yeast fitness is not above 0.5.
Turning to C31A G52C U64C, the yeast fitness is not above 0.5.
For A20G G67A A69C, the yeast fitness amounted to 0.563.
On to G44C G58C, for which the yeast fitness is 0.919.
Take C5A U32C A36G: the yeast fitness is 0.53.
To C5G G17C C46U G50A belongs not above 0.5; to C29U U53A C61U U64C, not above 0.5; to A37G C62U, 0.864.
G12C C33A: the yeast fitness was 0.682.
For U28G A57U G63A, the yeast fitness was found to be 0.874.
For the variant A21C G25C U26G U59A G63C G68U, the yeast fitness was not above 0.5.
As to G25A C34G G67A, the yeast fitness was not above 0.5.
Consider A20C C33A G41C C49G, for which the yeast fitness was found to be 0.519.
With A20U A42U A45G, the yeast fitness is 0.532.
The result for A36G A42G reads 0.797.
